Results taken from ChEMBL document CHEMBL4513216, “Probing the Open Global Health Chemical Diversity Library for Multistage-Active Starting Points for Next-Generation Antimalarials” (ACS Infect Dis, 2020).

assay: Toxicity liver stage against HepG2, at 10uM; assay type: cell-based; design: test concentration 10 uM, cell line HepG2-A16-CD81EGFP; details: human, HepG2-A16-CD81EGFP cells; read-out: INHIBITION
Procedure, shortened: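 Uninfected HepG2-A16-CD81EGFP cells, 3 × 10^3 per well, 1536-well, plated on prespotted compound at 10 μM final, parasite-free screening media added to match infected plates; puromycin 10 μM positive, DMSO 0.5% negative; run in parallel with 48 h PbLuc assay at 37 °C, 5% CO2; viability by CellTiter-Glo luminescence, normalized to controls.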

Compared with `Cc1ccc(S(=O)(=O)Nc2c(C)nn(C)c2C)cc1C`, `Cc1cc(C(=O)NCCC2CN(C)CCO2)c2cccc(C)c2n1` (configuration not stated) is lower in cytotoxicity at 10 µM: 12.9% for the first, -2.94% for the second.

Compared with `CN1CCC(NC(=O)NCc2csc(Br)c2)CC1`, `CCOCc1ccccc1NC(=O)NC1CCN(C(=O)OCC)CC1` is lower in cytotoxicity at 10 µM: -8.92% for the first, -14.5% for the second.

Compared with `CC(C)(C)c1cc(C[C@H]2CNCC[C@H]2CC(=O)NCc2cccs2)no1`, `c1cncc(OC[C@@H]2CC[C@H]3[C@H](CCN3Cc3cccs3)O2)c1` is higher in cytotoxicity at 10 µM: -2.28% for the first, 6.23% for the second.

First: CCOC(=O)CNC(=O)NCc1cccn1Cc1cccc(C)c1
Second: Cc1cccc(S(=O)(=O)NCc2cccc(CS(C)(=O)=O)c2)c1
The cytotoxicity at 10 µM of the first is higher: 9.24% for the first, -18.4% for the second.

Going from `O=c1c(NCCc2ccc(O)cc2)c(NCc2ccco2)c1=O` to `CNc1nc2cn(CCc3ccc(F)cc3)c(=O)c-2c[nH]1`, the cytotoxicity at 10 µM rises from -10.7% to 7.55%.

Compared with `O=C(CCCNc1ncccn1)Nc1ccc(Cn2cncn2)cc1`, `COc1ccc2cc(NC(=O)CCCNc3ncccn3)cnc2c1` is lower in cytotoxicity at 10 µM: 0.55% for the first, -50.5% for the second.

First: CCOc1cc(NC(=O)C2CC(=O)N(c3cccc(OC)c3)C2)ncn1 (configuration not stated)
Second: COc1cccc(C(C)Nc2ncnc3c2NC(=O)CN3)c1 (configuration not stated)
The cytotoxicity at 10 µM of the first is lower: -4.31% for the first, 9.76% for the second.

Compared with `O=S(=O)(NCC(O)c1ccoc1)c1ccc(Cl)s1` (configuration not stated), `N#Cc1cccc(NS(=O)(=O)c2ccc(C(=O)O)cc2F)c1` is higher in cytotoxicity at 10 µM: -9.34% for the first, -3.67% for the second.

First: CC(C)c1nc(-c2cc(C(=O)O)c3ccccn23)cs1
Second: Cn1cccc1-c1cc(C(=O)N2CCCC2c2nccs2)[nH]n1 (configuration not stated)
The cytotoxicity at 10 µM of the first is higher: 7.43% for the first, 3.78% for the second.

Going from `Cc1ccc(CN2CC[C@@H]3CN(S(C)(=O)=O)CCO[C@@H]3C2)o1` to `O=C(c1cccs1)N1CC[C@@H]2CN(C3CCOCC3)CCO[C@@H]2C1`, the cytotoxicity at 10 µM falls from 8.76% to -110%.

Compared with `CC(C)N1CCCc2sc(C(=O)NC3CC3)nc21`, `CC(=O)N1CCC(CCNC(C)c2cc(C)cc(C)c2)CC1` (configuration not stated) is higher in cytotoxicity at 10 µM: -143% for the first, -9.8% for the second.

Compared with `O=c1cc(Cn2cncn2)nc2n1CCCN(Cc1ccco1)C2`, `Cn1nc2c(cc1=O)CN(Cc1nnc(-c3ccco3)o1)CC2` is lower in cytotoxicity at 10 µM: 7.61% for the first, -4.64% for the second.

First: CNC(=O)CSc1cnn(CC(=O)Nc2cccc(Cl)c2C)c(=O)c1Cl
Second: CNC(=O)C(C)NC(=O)c1cc(COc2ccc(OC)cc2Cl)[nH]n1 (configuration not stated)
The cytotoxicity at 10 µM of the first is lower: -17.6% for the first, 5.27% for the second.

First: CC(C)(C)NCc1nn(Cc2ccccc2)nc1-c1ccccc1
Second: CC(=O)N(CCc1ccccc1)CC(=O)Nc1ccccc1C#N
The cytotoxicity at 10 µM of the first is higher: 11.9% for the first, 6.59% for the second.

First: COc1ccc(CNc2ncnc3c2NC(=O)CN3)cc1
Second: COC(=O)c1ccc(C(=O)NCc2ccc(Br)cc2)cn1
The cytotoxicity at 10 µM of the first is higher: 11.8% for the first, -23.2% for the second.

Compared with `CCN(CC)C(=O)c1ccn(COc2cc(C)cc(C)c2)n1`, `Cc1cnc(CNC(=O)NCc2cccnc2N(C)C)s1` is lower in cytotoxicity at 10 µM: 13.9% for the first, -12.4% for the second.

First: Cc1cc(N(C)C)nc(C2COCCN2Cc2cscn2)n1 (configuration not stated)
Second: Cc1csc(N2CCN(Cc3cscn3)CC2C)n1 (configuration not stated)
The cytotoxicity at 10 µM of the first is lower: -6.94% for the first, 16% for the second.

First: O=C(CCc1ccc(Cl)cc1)N[C@@H]1CC[C@@H](O)[C@@H]1O
Second: O=C(CCc1ccccc1)NCC(O)c1c(F)cccc1F (configuration not stated)
The cytotoxicity at 10 µM of the first is higher: 3.85% for the first, -0.558% for the second.

First: COCCN1CCC(c2cncc(-c3ccccc3C)n2)CC1
Second: COCCOC1CCN(C(=O)NCc2coc3ccccc23)CC1
The cytotoxicity at 10 µM of the first is lower: -15.1% for the first, -8.93% for the second.

Compared with `O=C1NCC2(CCCN(Cc3ccc(F)cc3)C2)Oc2ccccc21` (configuration not stated), `O=c1ccc(-c2ccccc2F)nn1CCN1CCCS1(=O)=O` is higher in cytotoxicity at 10 µM: -12.8% for the first, -10% for the second.

Compared with `Cc1noc(C)c1-c1cccc(CC2CCN(C(=O)c3cc[nH]n3)C2)n1` (configuration not stated), `Cc1nccn1C1CCCN(C(=O)c2ccc3c(c2)nc(C)n3C)C1` (configuration not stated) is lower in cytotoxicity at 10 µM: 2.31% for the first, -9.75% for the second.

Going from `CCn1cc(CN2C[C@@H]3CCCN3C[C@@H]2CCSC)c(C)n1` to `N#Cc1ccc(CN2CCCC(Cn3cncn3)C2)c(F)c1` (configuration not stated), the cytotoxicity at 10 µM falls from 3.29% to 0.762%.

First: O=C(c1cn(-c2ccc(C(F)(F)F)cn2)nn1)N1CCCCCC1
Second: O=C(c1ccc[nH]1)N1CCCn2c(CNC3CCC3)nnc2C1
The cytotoxicity at 10 µM of the first is higher: -57.4% for the first, -105% for the second.

Going from `CC(NCc1nnc2n1CCCC2)c1nc(Cc2ccccc2)no1` (configuration not stated) to `CC(C)c1ncc2c(n1)CN(Cc1noc(-c3ccccc3)n1)CC2`, the cytotoxicity at 10 µM rises from -45.1% to -0.414%.

Going from `N#CCCN(CCC#N)C(=O)c1cccc(N2CCNC2=O)c1` to `Cc1nccn1CC1CCCN1S(=O)(=O)Cc1cccc(C#N)c1` (configuration not stated), the cytotoxicity at 10 µM falls from -18.7% to -20.7%.

Compared with `Cc1cccc(NC(=O)[C@@H]2CCCN2Cc2cnc3ccccn23)n1`, `Cc1ccc(CN2CC(C(=O)Nc3ccccc3)C3(CCOCC3)C2)s1` (configuration not stated) is lower in cytotoxicity at 10 µM: -7.22% for the first, -17.5% for the second.

First: CC(C)NC(=O)Nc1cccc2c1CCN(S(C)(=O)=O)C2
Second: CC(C)c1nnc2n1CCN(C(=O)c1cccc(S(C)(=O)=O)c1)C2
The cytotoxicity at 10 µM of the first is higher: -8.59% for the first, -28.4% for the second.

First: Cc1noc(C2CCN(CC(=O)N3CCNC(=O)C3)CC2)n1
Second: CN(Cc1noc(C2CC2)n1)C1CCN(Cc2ccncc2)C1 (configuration not stated)
The cytotoxicity at 10 µM of the first is higher: 2.41% for the first, -10.6% for the second.

First: NCc1ccc(N2CCN(c3ncccn3)CC2)c(F)c1
Second: O=C(CCNc1ncccn1)N1CCN(c2nccs2)CC1
The cytotoxicity at 10 µM of the first is lower: -50.8% for the first, -11.6% for the second.

First: Cn1cc(CCCN2CCN(Cc3cccc(O)c3)CC2)cn1
Second: CC(NCCCc1cnn(C)c1)c1ccc(Br)s1 (configuration not stated)
The cytotoxicity at 10 µM of the first is lower: -52.5% for the first, 9.59% for the second.

First: CCN(Cc1csc(C)n1)c1cccc(CO)c1
Second: Cc1nc(CN2CCC3(CC2)NC(=O)CC3c2ccncc2)cs1 (configuration not stated)
The cytotoxicity at 10 µM of the first is lower: -6.55% for the first, 5.79% for the second.

Going from `CC/C=C(/C)C(=O)NS(=O)(=O)c1ccc(C#N)c(C(F)(F)F)c1` to `N#Cc1cccc(S(=O)(=O)NC(=O)COc2ccc3c(c2)CCC3)c1`, the cytotoxicity at 10 µM falls from 2.99% to 1.33%.

First: CC(C)c1ccc(S(=O)(=O)Cc2nc(N)nc(N(C)C)n2)cc1
Second: Cc1ccc(-c2cnn(CC(=O)NC(C)C)c2)cc1
The cytotoxicity at 10 µM of the first is lower: -11.1% for the first, 0.724% for the second.

Going from `Cc1cc(Cl)c2c(c1)C1(NC(=O)c3cccnc3N1)C(=O)N2` (configuration not stated) to `Cc1nc2c(c(NCc3cc4ccccc4s3)n1)CCNCC2`, the cytotoxicity at 10 µM falls from 4.97% to -48.3%.

First: CS(=O)(=O)N1CCC2(CC1)CC(NCc1ccccn1)c1ccccc12 (configuration not stated)
Second: O=C(CC1CCc2ccccc21)NC1(C(=O)O)CCOCC1 (configuration not stated)
The cytotoxicity at 10 µM of the first is lower: -109% for the first, -2.13% for the second.

Going from `CC(=O)NCC(=O)N1Cc2nccn2CC(Cn2cccn2)C1` (configuration not stated) to `CN(C)C(=O)COCc1nnc2n1CCN(Cc1ccoc1)C2`, the cytotoxicity at 10 µM rises from 2.44% to 8.49%.

First: Cc1ncc(CC(=O)N2CCC3(CCC(=O)N(CCO)C3)CC2)c(=O)[nH]1
Second: CC(C)c1noc(CN2CCN(C(=O)c3cccnc3O)CC2)n1
The cytotoxicity at 10 µM of the first is lower: -44.7% for the first, -9.86% for the second.

Compared with `COc1ccc(-c2nc(CN3CCCC(OC)C3)c(C)o2)c(F)c1` (configuration not stated), `Cc1nc(C2(O)CCCNCC2)sc1CCOc1ccc(F)c(F)c1` (configuration not stated) is higher in cytotoxicity at 10 µM: -37.8% for the first, -21.4% for the second.

Compared with `COc1nc2ccn(CCc3scnc3C)c(=O)c2cc1C#N`, `CCN(Cc1ccc2c(c1)OCO2)C(=O)c1ccc(C)[nH]c1=O` is lower in cytotoxicity at 10 µM: 12.8% for the first, -7.21% for the second.

Going from `Cc1cc(C(=O)N2C[C@@H](C(=O)O)[C@H](C(C)C)C2)cs1` to `O=C(c1cccc(OCc2cscn2)c1)N1CCOCC1`, the cytotoxicity at 10 µM rises from -10.4% to -6.13%.

Going from `CCc1n[nH]c(C2CN(C(=O)c3cnc(C)s3)CCO2)n1` (configuration not stated) to `Cc1cnnn1Cc1nnn2c1CN(Cc1cccs1)CCC2`, the cytotoxicity at 10 µM rises from -6.64% to 8.28%.
